Source: PubChem BioAssay
Yeast growth tox – Inhibitors of S. cerevisiae growth, toxicity. S. cerevisiae wild-type growth, A595 turbidity, 16 h. growth inhibition, % at 25 µM (by protocol). hit rate 0.3% among 30,000. AID 685;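 active = mutant and wild-type yeast strains alike exhibit over 30% growth inhibition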
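System: S. cerevisiae wild-type or eIF2Bepsilon-R284H mutant strain; times: 16 h growth with compound, 30 °C; signal: absorbance at 595 nm (turbidity); measure: growth inhibition (%) versus cell controls and blanks; compound: 25 µM single dose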
eIF2B yeast act – eIF2B (yeast) activity modulation | hit rate 0.91% among 27,000 | AID 688 | S. cerevisiae eIF2B-epsilon R284H, GCN4-lacZ luminescence | inhibition, % at 25 µM (by protocol);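 active = mutant luminescence inhibited past about 50% while wild type luminescence and mutant growth stay under set limits, limit read from the data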
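System: Yeast eIF2B-epsilon R284H mutant carrying GCN4–beta-galactosidase fusion | Read-out basis: Percent inhibition, luminescence and growth | Compound: 25 µM single dose | Times: 16 h at 30 °C exposure | Measured by: Luminescence and A595 | Buffer or medium: YPD medium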
Numbers stand for hits. Shown are actives, neighbours in structure and some others; about 1% of the full set was active somewhere.

For CCOC(=O)c1ccc(NS(=O)(=O)CC)cc1 the results were Yeast growth tox inactive.
Screening CN1CCN(c2nc(-c3ccccc3)cc(C(F)(F)F)n2)CC1 returned Yeast growth tox inactive and eIF2B yeast act inactive.
`CCS(=O)(=O)N1CCC(C(=O)c2ccc(Cl)cc2)CC1` gave Yeast growth tox inactive and eIF2B yeast act inactive.
Screening CN1CCN(CCC(=O)N2c3ccccc3Sc3ccc(Cl)cc32)CC1 returned Yeast growth tox inactive and eIF2B yeast act inactive.
`Fc1cccc(-c2cc3nc(-c4ccccc4)cc(N4CCC5(CC4)OCCO5)n3n2)c1` gave eIF2B yeast act inactive.
`CCOC(=O)c1c(NC(=O)CSc2nc3c(c(=O)n(C)c(=O)n3C)n2CC)sc(C)c1C` gave Yeast growth tox inactive and eIF2B yeast act inactive.
Screening CN1CCN(C2=Cc3ccccc3Sc3cc(F)c(F)cc32)CC1 returned Yeast growth tox 94 and eIF2B yeast act inactive.
Cc1cc(NC(=O)c2cc(-c3cccs3)on2)no1 was read as Yeast growth tox 31 and eIF2B yeast act inactive.
For COc1ccc(CCNC(=O)c2ccc(N3CCCC3=O)cc2)cc1OC the results were Yeast growth tox inactive and eIF2B yeast act 56.
CCn1c(SCC(=O)Nc2cc(OC)ccc2OC)nnc1C1CCCCC1 was read as Yeast growth tox inactive and eIF2B yeast act inactive.
Screening COc1ccc2c(c1)CCc1c(C(=O)N3CC4(C)CC3CC(C)(C)C4)noc1-2 (configuration not stated) returned Yeast growth tox inactive and eIF2B yeast act 71.
For N#Cc1cn(CC(=O)N2CCc3ccccc3C2)c2ccccc12 the results were Yeast growth tox inactive and eIF2B yeast act inactive.
For Cc1ccc(NS(=O)(=O)N(C)C)cc1 the results were Yeast growth tox inactive and eIF2B yeast act inactive.
`COc1nc2c(C)cccc2cc1-c1noc(-c2ccncc2)n1` gave Yeast growth tox inactive and eIF2B yeast act inactive.
CCN(CC)CCNC(=O)Cn1nc(-c2ccccc2)c2ccccc2c1=O was read as Yeast growth tox inactive and eIF2B yeast act inactive.
Screening Cc1c(Cl)ccc2c1NC(=O)[C@]21N[C@@H](Cc2ccccc2)[C@H]2C(=O)N(c3ccc(F)cc3)C(=O)[C@H]21 returned Yeast growth tox inactive and eIF2B yeast act inactive.
CCC(C)(C(=O)NC1CCCC1)N(C(=O)CC1NC(=O)NC1=O)c1ccc(C)cc1 (configuration not stated) was read as Yeast growth tox inactive.
For CCC(=O)Nc1ccc(Nc2ccccc2)cc1 the results were Yeast growth tox inactive and eIF2B yeast act inactive.
COc1ccc(CC(=O)NC2CC(C)(C)NC(C)(C)C2)cc1 was read as Yeast growth tox inactive and eIF2B yeast act inactive.
Cc1cccc(N2C(=O)C3C4C=CC(C4)C3C2=O)c1 (configuration not stated) was read as Yeast growth tox inactive and eIF2B yeast act 57.
Screening COc1ccccc1-c1nnc2sc(COc3ccc(Cl)cc3)nn12 returned Yeast growth tox inactive and eIF2B yeast act 63.
CCOC(=O)Cn1c2ccc(OC)cc2c2nc3ccccc3nc21 was read as Yeast growth tox inactive and eIF2B yeast act inactive.
Screening CC(=O)c1ccc(N2CCN(C(=O)C3CCN(S(=O)(=O)Cc4ccccc4)CC3)CC2)cc1 returned Yeast growth tox inactive and eIF2B yeast act inactive.
Cc1ccc(-c2noc(CSc3ccccc3)n2)cc1 was read as Yeast growth tox inactive and eIF2B yeast act inactive.
`COc1ccccc1C(=O)NCC1CCN(c2ccc(S(=O)(=O)N3CCOCC3)cc2)CC1` gave Yeast growth tox inactive and eIF2B yeast act inactive.
For C=CCc1c(C)nc(SC(C)C)[nH]c1=O the results were Yeast growth tox inactive and eIF2B yeast act 52.
For O=C(NCc1ccco1)C(c1cccs1)N(C(=O)C1COc2ccccc2O1)c1cccc(O)c1 (configuration not stated) the results were Yeast growth tox inactive and eIF2B yeast act inactive.
CN1C(=O)CC2(CC(=O)N(Cc3ccccc3)C2)C1=O (configuration not stated) was read as eIF2B yeast act 61.
Cc1ccc2nc(/C(C#N)=C\c3ccc(N4CCOCC4)o3)[nH]c2c1 was read as eIF2B yeast act 65.
For CCCOC(=O)/C(=C\c1ccc([N+](=O)[O-])o1)NC(=O)c1ccccc1 the results were Yeast growth tox inactive and eIF2B yeast act inactive.
C=CCOc1ccc(CNc2nccs2)cc1OC was read as Yeast growth tox inactive and eIF2B yeast act inactive.
Screening Cc1ccnc(SCCn2c(N3CCOCC3)nc3c2c(=O)n(C)c(=O)n3C)n1 returned Yeast growth tox inactive and eIF2B yeast act inactive.
c1ccc(SCc2nc(-c3ccccn3)no2)cc1 was read as Yeast growth tox inactive and eIF2B yeast act 64.
Screening Cc1ccc(-n2c(C)cc(C3N=C(N)Nc4nc5ccccc5n43)c2C)c(C)c1 (configuration not stated) returned Yeast growth tox 92 and eIF2B yeast act inactive.
Screening COCC(=O)Nc1ccc(Nc2ccccc2)cc1 returned Yeast growth tox 31 and eIF2B yeast act inactive.
For CCOC(=O)c1c(NC(=O)CN(C)C)sc(C(=O)N(CC)CC)c1C the results were Yeast growth tox inactive and eIF2B yeast act inactive.
Cc1ccc(S(=O)(=O)NCCC(=O)O)cc1 was read as Yeast growth tox inactive and eIF2B yeast act inactive.
For COc1ccc2c(c1)CCc1c(C(=O)N3CCCc4ccccc43)noc1-2 the results were Yeast growth tox inactive and eIF2B yeast act inactive.
Screening COC(=O)c1ccc(NS(=O)(=O)N(C)C)cc1 returned Yeast growth tox inactive and eIF2B yeast act 60.
`CC(C)NC(=O)c1cc(-c2cccs2)on1` gave Yeast growth tox inactive and eIF2B yeast act inactive.
C=CCc1c(C)c(C#N)c2nc3ccccc3n2c1NCCN(C)C was read as Yeast growth tox 95 and eIF2B yeast act inactive.
`O=C1c2ccccc2C(=O)C1c1ccncc1` gave Yeast growth tox inactive and eIF2B yeast act 67.
For Cc1cccc(-c2nnc(NC(=O)c3ccc(Cl)cc3)o2)c1 the results were Yeast growth tox 57 and eIF2B yeast act inactive.
CCCn1c(SCC(=O)Nc2nc3c(s2)CCCC3)nc2c1c(=O)n(C)c(=O)n2C was read as Yeast growth tox inactive and eIF2B yeast act 55.
CC(C)NC(=O)CSCc1c(F)cccc1Cl was read as Yeast growth tox inactive and eIF2B yeast act inactive.
`CCCC(=O)Nc1sc(C(=O)OC)c(C)c1C(N)=O` gave Yeast growth tox inactive and eIF2B yeast act 58.
COc1cc(OC)cc(-n2nc(C(=O)N3CC(C)CC(C)C3)c3ccccc3c2=O)c1 (configuration not stated) was read as Yeast growth tox inactive and eIF2B yeast act inactive.
`C/C(N)=C(/C#N)C(=O)CN1CCCCC1` gave Yeast growth tox inactive and eIF2B yeast act inactive.
`N#Cc1cc2c(nc1SC1CCCCC1O)CCCC2` (configuration not stated) gave Yeast growth tox inactive and eIF2B yeast act inactive.
Screening COC(=O)c1ccc(C(=O)OC)c(NC(=O)CSc2nc(-c3ccco3)cc(C(F)(F)F)n2)c1 returned Yeast growth tox inactive and eIF2B yeast act inactive.
Screening CCOC(=O)c1ccc(N2C(=O)C=CC2=O)cc1 returned Yeast growth tox 90 and eIF2B yeast act inactive.
`CN(C)CCN1C(=O)C(O)=C(C(=O)c2ccco2)C1c1ccccc1F` (configuration not stated) gave Yeast growth tox inactive and eIF2B yeast act 62.9.
Screening Cc1cc(NC(=O)CSc2nnc3c(C)cc4cc5c(cc4n23)OCO5)no1 returned Yeast growth tox inactive and eIF2B yeast act inactive.
